Screening results: PubChem, several laboratories
Myeloid diff 2 = myeloid differentiation induction | 1% of 360,000 active | ER-HoxA9 myeloid progenitors, lysozyme-GFP differentiation, flow cytometry | calls only at 10 µM;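 active means normalized GFP-positive differentiation at or above the plate's own cutoff, the solvent-only control mean plus 3 SD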;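 further: cells exposed to compound for four days before flow analysis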
ABCB6 inh MLPCN = blocks the human ABCB6 transporter | Q9NP58 | K562-ABCB6 porphyrin accumulation, flow cytometry, 1 h; active compounds read low | fluorescence ratio to DMSO, % at 10 µM | 0.19% of 360,000 active | AID 602162;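 active means fluorescence ratio to DMSO below 75%, the collection mean minus 3 SD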;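 further: signal is porphyrin accumulated inside mitochondria; lower ratio means ABCB6 inhibition with less porphyrin fluorescence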
CendR NRP1 mod = alters CendR peptide binding to human NRP-1; FAM-RPARPAR peptide binding to NRP-1, fluorescence polarization; inhibition, % at 25 µM; 0.85% of 360,000 active;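 active means inhibition or corrected inhibition above about 18%, plus a signal ratio from 0.5 to 1.5, limit read from the data, passing the limit was not always enough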
Exocytosis inh = lytic granule exocytosis inhibition; 0.66% of 360,000 active; TALL-104 LAMP-1 surface exposure, flow cytometry; cells stimulated with thapsigargin and PMA; inhibition, % at 10 µM; AID 651702;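 active means inhibition above about 55%, limit read from the data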
ATG4B inh = blocks human ATG4B protease cleavage of LC3 substrate | Q9Y4P1 | ATG4B cleavage of LC3-PLA2, NBD-HPC fluorescence, 1 h | inhibition, % at 8.33 µM | 0.51% of 340,000 active | AID 504462; in the data active means inhibition above about 40%
Target sequence (Q9Y4P1 whole entry, looked up): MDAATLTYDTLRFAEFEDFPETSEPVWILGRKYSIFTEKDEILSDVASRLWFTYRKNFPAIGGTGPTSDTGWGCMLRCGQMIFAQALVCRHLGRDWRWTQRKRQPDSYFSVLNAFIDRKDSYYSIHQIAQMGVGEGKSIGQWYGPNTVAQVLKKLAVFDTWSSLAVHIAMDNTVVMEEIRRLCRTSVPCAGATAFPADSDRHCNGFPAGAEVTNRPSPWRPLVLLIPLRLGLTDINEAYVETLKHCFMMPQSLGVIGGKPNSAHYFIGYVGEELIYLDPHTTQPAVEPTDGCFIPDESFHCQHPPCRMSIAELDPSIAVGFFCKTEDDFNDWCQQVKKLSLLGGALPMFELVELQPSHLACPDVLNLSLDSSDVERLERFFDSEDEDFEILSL
Arrestin-AP2 inh = human beta-arrestin and AP2 interaction inhibition. FITC-arrestin peptide / GST-AP2 beads, flow cytometry; AP2 beta2 appendage carries R879A mutation. inhibition, % at 10 µM. 0.31% of 340,000 active. AID 504490;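 active means inhibition above a set limit, near 3 SD of compounds lacking own fluorescence, cut at about 54% in these data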
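Material – GST-tagged AP2 beta2-adaptin appendage (R879A) on 4 µm glutathione beads · Probe or stimulus – fluorescein-tagged arrestin peptide at 50 nM final · Timing – 12 min plus 1 h, RT · Detection – bead flow cytometry, FITC channel · Read-out basis – inhibition as reduced fluorescein signal on beads, percent · Medium – PBS plus Tween 20 (0.05%) and BSA (0.1%)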
Myeloid diff CP1 = myeloid differentiation induction; shares compounds with Myeloid diff 2; ER-HoxA9 myeloid progenitors, GFP/Mac1 double-positive flow; calls only; 2% of 2,300 active;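 active means share of green or green-and-red cells above 9 and 9% in run 1 or 4 and 3% in run 2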
GFP autofluor = compound fluorescence in myeloid differentiation counter-screen; shares compounds with Myeloid diff 2; ER-HoxA9 myeloid progenitors, no estrogen, GFP autofluorescence flow cytometry; vehicle wells 0%, positive control 100%; fluorescence response, % (no concentration beside the values); 7.4% of 2,300 active; AID 651707;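 active means over 5% cells positive for green fluorescent reporter, or over 2% positive for both it and APC stain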
Of the large screens only hits and unclear results are named; the others gave an inactive call (follow-up assays come after a bar, where shown). The list is not random: actives were taken first. Their share in the collection is about 3.3%.

COc1ccc(Oc2nc3c(c(=O)n(C)c(=O)n3C)n2Cc2ccccc2)cc1	none
CN(C)c1ccc(C=C2SC(=S)NC2=O)cc1	Myeloid diff 2 active | Myeloid diff CP1 inactive | GFP autofluor inactive
N#CCCN1CCN(S(=O)(=O)c2ccc(C#N)cc2)CC1	none | Myeloid diff CP1 inactive | GFP autofluor inactive
CCN(CC)Cc1c(O)ccc2c([N+](=O)[O-])c(C)n(-c3ccc(OC)cc3)c12	Myeloid diff 2 active | Myeloid diff CP1 inactive | GFP autofluor inactive
CC(=O)c1cc2c(cc1NC(=O)CN1CCOCC1)OCO2	Myeloid diff 2 active | Myeloid diff CP1 inactive | GFP autofluor inactive
Cn1cc(CC(=O)N2CCN(c3ccccc3F)CC2)c2ccccc21	none
OC[C@@H]1CN(Cc2ccccc2)C[C@H](n2cnc3c(NCc4ccco4)ncnc32)O1	Myeloid diff 2 active (no result: ATG4B inh, Arrestin-AP2 inh) | Myeloid diff CP1 inactive | GFP autofluor inactive
CC(NC(=S)N1CCN(c2ccccc2)CC1)c1ccccc1 (centres undefined)	none
Cc1cc(/C=C2\SC(=S)NC2=O)c(C)[nH]1	none | Myeloid diff CP1 inactive | GFP autofluor 7.3
CC1CCCCN1C(=O)Cn1c(=O)oc2ccccc21 (centres undefined)	none
O=C(c1ccc(-c2ccc([N+](=O)[O-])cc2)o1)N1CCCCCCC1	Myeloid diff 2 active | Myeloid diff CP1 inactive | GFP autofluor inactive
CC1CCN(C2=C(NS(=O)(=O)c3ccc(Cl)cc3)C(=O)c3ccccc3C2=O)CC1	none
C(=N\N(c1ccccc1)c1ccccc1)/c1ccc(N2CCOCC2)s1	Myeloid diff 2 active | Myeloid diff CP1 inactive | GFP autofluor inactive
CC1=C(C(=O)OCc2ccc3c(c2)OCO3)C(c2ccc(F)cc2)NC(=O)N1 (centres undefined)	Myeloid diff 2 active | Myeloid diff CP1 inactive | GFP autofluor inactive
CCCc1cc(=O)[nH]c(SCC(=O)Nc2ccccc2C#N)n1	none | Myeloid diff CP1 inactive | GFP autofluor inactive
CC(C)(C)c1cc(NC(=O)Nc2ccc(Cl)cc2Cl)no1	none
CN(Cc1ccc(Cl)c(Cl)c1)C(=O)C1=CC=CN2CCS(=O)(=O)N=C12	Myeloid diff 2 active | Myeloid diff CP1 active | GFP autofluor inactive
CCCCC1(Br)C(=O)N(c2ccccc2)N(c2ccccc2)C1=O	none
CCN1CCN(c2ccc(S(=O)(=O)N3CCCCC3)cc2NC(=O)/C=C/c2ccc(OC(F)F)cc2)CC1	none | Myeloid diff CP1 inactive | GFP autofluor inactive
COc1ccc(C(=O)C[n+]2ccc3c(c2)nnn3-c2ccccc2)cc1	Myeloid diff 2 active | Myeloid diff CP1 inactive | GFP autofluor inactive
O=C(NN1C(=O)c2ccccc2NC1c1ccco1)c1ccccc1 (centres undefined)	Myeloid diff 2 active | Myeloid diff CP1 inactive | GFP autofluor inactive
Cn1c(=O)c2[nH]c(-c3ccccc3Cl)c(O)c2n(C)c1=O	none
COc1cc(C2CC(=O)c3c([nH]c(C(=O)OCCOC(C)C)c3C)C2)cc(OC)c1OC (centres undefined)	Myeloid diff 2 inconclusive
Cc1cccc(-n2ncc3c(NCc4ccco4)ncnc32)c1	Myeloid diff 2 active | Myeloid diff CP1 inactive | GFP autofluor inactive
CS(=O)(=O)N1N=C(c2cccs2)CC1c1ccc(Cl)o1 (centres undefined)	none
CCNc1nc(SCC(N)=O)nc2sc3c(c12)CCN(C)C3	none | Myeloid diff CP1 inactive | GFP autofluor inactive
COc1ccc(-c2csc(NC(=O)CN3C(=O)NC4(CCCC4)C3=O)n2)cc1	none
COc1ccccc1NS(=O)(=O)c1ccc(C)c(C(N)=O)c1	none
O=C(Nc1ccc(N2CCOCC2)cc1N1CCOCC1)c1ccc(F)cc1	none
CC(Oc1cccc(Cl)c1)C(=O)Nc1nc(-c2ccccn2)cs1 (centres undefined)	Myeloid diff 2 active | Myeloid diff CP1 inactive | GFP autofluor inactive
COCc1c(C)cc(C)c(/C=N/O)c1C	none | Myeloid diff CP1 inactive | GFP autofluor inactive
C=CCn1c(N)cc(=O)nc1SCC(=O)NC(C)c1ccccc1 (centres undefined)	none | Myeloid diff CP1 inactive | GFP autofluor inactive
NNC(=O)c1[nH]c2ccc(Cl)cc2c1-c1ccccc1	none | Myeloid diff CP1 inactive | GFP autofluor inactive
CCCC(c1nnnn1C(C)(C)C)N1CCN(C(=O)c2ccco2)CC1 (centres undefined)	Myeloid diff 2 active | Myeloid diff CP1 inactive | GFP autofluor inactive
CC1CCN(c2nc(CN3CCCCC3)nc3scc(-c4ccccc4)c23)CC1	none | Myeloid diff CP1 inactive | GFP autofluor inactive
COc1ccccc1CN(C(=O)Cc1cccs1)C(C(=O)NC1CCCC1)c1ccncc1 (centres undefined)	none | Myeloid diff CP1 inactive | GFP autofluor inactive
COc1ccc(Cc2nnc(NC(=O)C3CCCO3)s2)cc1OC (centres undefined)	Myeloid diff 2 active | Myeloid diff CP1 inactive | GFP autofluor inactive
COc1ccc(C(CNC(=O)c2ccco2)N2CCCC2)cc1 (centres undefined)	none
Nc1nc2cc3c(cc2cc1C(=O)NCc1ccc(F)cc1)OCO3	Myeloid diff 2 active (no result: ATG4B inh, Arrestin-AP2 inh) | Myeloid diff CP1 inactive | GFP autofluor inactive
O=C(/C=C/c1ccccc1Cl)Nc1ccncc1	Myeloid diff 2 active | Myeloid diff CP1 inactive | GFP autofluor inactive
CCCNC(=O)c1ccc2c(=O)c(O)c(-c3ccc(C)cc3)[nH]c2c1	none
CCC(C)[C@H](NC(=O)NCc1ccccc1Cl)C(=O)OC (some centres undefined)	none | Myeloid diff CP1 inactive | GFP autofluor inactive
COc1ccccc1-c1cc(C(F)(F)F)nc(S(=O)(=O)CCCC(=O)Nc2cc(C)on2)n1	none (no result: Myeloid diff 2)
CC(=O)C1=C(C)NC(C)=C(C(C)=O)C1c1ccccc1	none
N#Cc1c(C(F)(F)F)cc(-c2ccc(Cl)c(Cl)c2)nc1SCCN1CCOCC1	none
NC(=O)CC(NC(=O)c1ccccc1)c1ccc(NCc2ccc(F)cc2)c([N+](=O)[O-])c1 (centres undefined)	Myeloid diff 2 active | Myeloid diff CP1 inactive | GFP autofluor inactive
